Experiments:
[1] = tested on: Amaranthus retroflexus; assay: Herbicidal activity against Amaranthus retroflexus assessed as inhibition of fresh plant weight at 750 g/ha using postemergence protocol measured after 24 days under green house conditions; settings: post-emergence
[2] = tested on: Amaranthus retroflexus; assay: Herbicidal activity against Amaranthus retroflexus assessed as inhibition of fresh plant weight at 600 g/ha using postemergence protocol measured after 24 days under green house conditions; settings: post-emergence
[3] = tested on: Echinochloa crus-galli; assay: Herbicidal activity against Echinochloa crus-galli (barnyard grass) assessed as inhibition of fresh plant weight at 750 g/ha using preemergence protocol measured after 24 days under green house conditions; settings: pre-emergence
[4] = tested on: Brassica rapa subsp. oleifera; assay: Herbicidal activity against Brassica rapa subsp. oleifera assessed as inhibition of fresh plant weight at 750 g/ha using preemergence protocol measured after 24 days under green house conditions; settings: pre-emergence
[5] = tested on: Spirodela polyrhiza; assay: Inhibition of chlorophyll in Spirodela polyrhiza fronds at 1 ug/mL using light intensity of 45 uE/m2/s measured after 7 days; format: functional; settings: 168 h
Procedure, shortened: (§1)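 Giant duckweed assay. Compound in DMF dropped onto filter paper, solvent evaporated 15 min, paper placed in flask with 15 mL fresh medium and shaken >10 min. 10 fronds inoculated per flask and grown 7 days at 23-26 °C, 16 h light/8 h dark, ca. 45 µE m^-2 s^-1. DMF plus medium served as control. Chl extracted in 96% ethanol overnight at 4 °C; OD read at 665 and 649 nm; content expressed as percent of control.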

[6] = tested on: Echinochloa crus-galli; assay: Herbicidal activity against Echinochloa crus-galli (barnyard grass) assessed as inhibition of fresh plant weight at 750 g/ha using postemergence protocol measured after 24 days under green house conditions; settings: post-emergence
[7] = tested on: Brassica rapa subsp. oleifera; assay: Herbicidal activity against Brassica rapa subsp. oleifera assessed as inhibition of fresh plant weight at 150 g/ha using postemergence protocol measured after 24 days under green house conditions; settings: post-emergence
[8] = tested on: Brassica rapa subsp. oleifera; assay: Herbicidal activity against Brassica rapa subsp. oleifera assessed as inhibition of fresh plant weight at 600 g/ha using postemergence protocol measured after 24 days under green house conditions; settings: post-emergence
[9] = tested on: Brassica rapa subsp. oleifera; assay: Herbicidal activity against Brassica rapa subsp. oleifera assessed as inhibition of fresh plant weight at 300 g/ha using postemergence protocol measured after 24 days under green house conditions; settings: post-emergence
[10] = tested on: Spirodela polyrhiza; assay: Inhibition of chlorophyll in Spirodela polyrhiza fronds at 10 ug/mL using light intensity of 45 uE/m2/s measured after 7 days; format: functional; settings: 168 h
Procedure, shortened: as §1

[11] = tested on: Brassica rapa subsp. oleifera; assay: Herbicidal activity against Brassica rapa subsp. oleifera assessed as inhibition of fresh plant weight at 75 g/ha using postemergence protocol measured after 24 days under green house conditions; settings: post-emergence
[12] = tested on: Amaranthus retroflexus; assay: Herbicidal activity against Amaranthus retroflexus assessed as inhibition of fresh plant weight at 150 g/ha using postemergence protocol measured after 24 days under green house conditions; settings: post-emergence
[13] = tested on: Digitaria; assay: Herbicidal activity against Digitaria adscendens assessed as inhibition of fresh plant weight at 750 g/ha using postemergence protocol measured after 24 days under green house conditions; settings: in Digitaria adscendens, post-emergence
[14] = tested on: Amaranthus retroflexus; assay: Herbicidal activity against Amaranthus retroflexus assessed as inhibition of fresh plant weight at 750 g/ha using preemergence protocol measured after 24 days under green house conditions; settings: pre-emergence
[15] = tested on: Amaranthus retroflexus; assay: Herbicidal activity against Amaranthus retroflexus assessed as inhibition of fresh plant weight at 300 g/ha using postemergence protocol measured after 24 days under green house conditions; settings: post-emergence
[16] = tested on: Brassica rapa subsp. oleifera; assay: Herbicidal activity against Brassica rapa subsp. oleifera assessed as inhibition of fresh plant weight at 750 g/ha using postemergence protocol measured after 24 days under green house conditions; settings: post-emergence
[17] = tested on: Amaranthus retroflexus; assay: Herbicidal activity against Amaranthus retroflexus assessed as inhibition of fresh plant weight at 75 g/ha using postemergence protocol measured after 24 days under green house conditions; settings: post-emergence
[18] = tested on: Digitaria; assay: Herbicidal activity against Digitaria adscendens assessed as inhibition of fresh plant weight at 750 g/ha using preemergence protocol measured after 24 days under green house conditions; settings: in Digitaria adscendens, pre-emergence

| Structure (SMILES) | inhibition at 750 g/ha [1] [%] | inhibition at 600 g/ha [2] [%] | inhibition at 750 g/ha [3] [%] | inhibition at 750 g/ha [4] [%] | inhibition at 1 µg/mL [5] [%] | inhibition at 750 g/ha [6] [%] | inhibition at 150 g/ha [7] [%] | inhibition at 600 g/ha [8] [%] | inhibition at 300 g/ha [9] [%] | inhibition at 10 µg/mL [10] [%] | inhibition at 75 g/ha [11] [%] | inhibition at 150 g/ha [12] [%] | inhibition at 750 g/ha [13] [%] | inhibition at 750 g/ha [14] [%] | inhibition at 300 g/ha [15] [%] | inhibition at 750 g/ha [16] [%] | inhibition at 75 g/ha [17] [%] | inhibition at 750 g/ha [18] [%] |
| --- | --- | --- | --- | --- | --- | --- | --- | --- | --- | --- | --- | --- | --- | --- | --- | --- | --- | --- |
| Cc1cc(-c2cccc(C(F)(F)F)c2)c(Nc2ccccc2)nn1 | 60 | 61 | 43 | 48 | 100 | 15 | 74 | 92 | 84 | 100 | 66 | 41 | 0 | 33 | 43 | 99 | 18 | 43 |
| Cc1cccc(Nc2nnc(C)cc2-c2cccc(C(F)(F)F)c2)c1 | 64 | 52 | 8 | 18 | 100 | 29 | 0 | 42 | 30 | 100 |  | 23 | 6 | 81 | 25 | 79 |  | 7 |
| Cc1ccc(Nc2nnc(C)cc2-c2cccc(C(F)(F)F)c2)cc1 | 85 | 59 | 0 | 82 | 95 | 2 | 39 | 59 | 54 | 96 |  | 17 | 18 | 90 | 28 | 99 |  | 17 |
| Cc1cc(-c2cccc(C(F)(F)F)c2)c(Nc2ccccc2F)nn1 | 100 | 75 | 0 | 18 | 100 | 21 | 67 | 96 | 88 | 100 | 60 | 48 | 40 | 0 | 58 | 100 | 39 | 15 |
| Cc1cc(-c2cccc(C(F)(F)F)c2)c(Nc2ccc(F)cc2)nn1 | 85 | 64 | 2 | 8 | 100 | 23 | 58 | 93 | 83 | 100 | 55 | 43 | 0 | 19 | 55 | 88 | 32 | 0 |
| Cc1cc(-c2cccc(C(F)(F)F)c2)c(Nc2ccc(Cl)cc2)nn1 | 100 | 66 | 0 | 18 | 87 | 0 | 87 | 90 | 89 | 100 | 52 | 45 | 0 | 0 | 60 | 100 | 42 | 0 |
| Cc1cc(-c2cccc(C(F)(F)F)c2)c(Nc2cccc(C(F)(F)F)c2)nn1 | 95 | 54 | 0 | 0 | 100 | 8 | 72 | 88 | 79 | 100 | 48 | 37 | 0 | 0 | 42 | 96 | 32 | 0 |
| Cc1cc(-c2cccc(C(F)(F)F)c2)c(NCc2ccccc2)nn1 | 27 |  | 0 | 0 | 83 | 8 |  |  |  | 86 |  |  | 23 | 4 |  | 30 |  | 7 |
| Cc1ccc(CNc2nnc(C)cc2-c2cccc(C(F)(F)F)c2)cc1 | 2 |  | 78 | 16 | 34 | 0 |  |  |  | 74 |  |  | 54 | 31 |  | 20 |  | 64 |
| COc1ccc(CNc2nnc(C)cc2-c2cccc(C(F)(F)F)c2)cc1 | 18 |  | 22 | 0 | 51 | 0 |  |  |  | 84 |  |  | 8 | 2 |  | 14 |  | 0 |

— ChEMBL document CHEMBL3046507, “Synthesis and herbicidal activities of novel 3-N-substituted amino-6-methyl-4-(3-trifluoromethylphenyl)pyridazine derivatives” (2008)
